Published values from different studies.
Lines come from different studies, so protocols differ.
Organism: Trypanosoma cruzi
Observed: parasite growth

Compound	assay	system	conditions	IC50
CCCCCCCCCCCCCC#CC(=O)O		rat Myoblast	intracellular, amastigote	80 µM
CCCCCCCCCCCCCC#CC(=O)O		rat Myoblast, TULAHUEN	intracellular, amastigote	20.2 µg/mL
O=C(Cn1ccnc1[N+](=O)[O-])NCc1ccccc1		TULAHUEN	intracellular, amastigote	1.2 µM
O=C(N[C@@H](Cc1ccccc1)C(=O)c1c[nH]nn1)[C@H](Cc1ccccc1)NC(=O)N1CCOCC1		TULAHUEN	intracellular, amastigote	> 64 µM
O=C(Nc1ccc2c(c1)B(O)OC2)Nc1ccc(F)c(C(F)(F)F)c1		TULAHUEN	intracellular, amastigote	6.6 µM
FC(F)(F)c1ccccc1-c1nc(N2CCC(c3ccccn3)C2)c2ccccc2n1 (stereo not drawn)	imaging	U2OS	intracellular, amastigote	7.43 µM
O=C(Cn1ccnc1[N+](=O)[O-])NCc1ccccc1			epimastigote	23 µM
C[Si](C)(C)c1cc(C(=O)[C@H](Cc2ccccc2)NC(=O)[C@H](Cc2ccccc2)NC(=O)N2CCOCC2)no1 (mixture of isomers)		TULAHUEN	intracellular, amastigote	> 64 µM
CC1CS(=O)(=O)CCN1/N=C/c1ccc([N+](=O)[O-])o1 (stereo not drawn)			epimastigote	2.4 µM
c1ccc(CN2CCN(c3nc(-c4ccccn4)nc4ccccc34)CC2)cc1	imaging	U2OS	intracellular, amastigote	3 µM
O=C(N[C@@H](Cc1ccccc1)C(=O)c1cc(-c2ccccc2)on1)[C@H](Cc1ccccc1)NC(=O)N1CCOCC1 (single isomer, unassigned)		TULAHUEN	intracellular, amastigote	> 64 µM
Oc1cccc(-c2nc(N3CCC(c4ccccn4)C3)c3ccccc3n2)c1 (stereo not drawn)	imaging	U2OS	intracellular, amastigote	4.22 µM
C[C@@H]1[C@H](O)[C@@H](C)/C=C/C=C/C=C/C=C/C=C/C=C/C=C/[C@H](O[C@@H]2O[C@H](C)[C@@H](O)[C@H](N)[C@@H]2O)C[C@@H]2O[C@](O)(C[C@@H](O)C[C@@H](O)[C@H](O)CC[C@@H](O)C[C@@H](O)CC(=O)O[C@H]1C)C[C@H](O)[C@H]2C(=O)O		NIH3T3, TULAHUEN	96 h, intracellular, amastigote	0.48 µM
Fc1ccccc1-c1nc(N2CCC(c3ccccn3)C2)c2ccccc2n1 (stereo not drawn)	imaging	U2OS	intracellular, amastigote	5.37 µM
O=C(N[C@H](CCc1ccccc1)C(=O)c1cc(Cc2ccccc2)on1)[C@H](Cc1ccccc1)NC(=O)N1CCOCC1		TULAHUEN	intracellular, amastigote	> 64 µM
